Molecules are shown by their SMILES.

The data set can be described thus: Toxicity liver stage against HepG2, at 10uM. The format is cell-based. On the set-up: test concentration 10 uM, cell line HepG2-A16-CD81EGFP. The conditions noted are these: human, HepG2-A16-CD81EGFP cells; read-out: INHIBITION
In short, it runs like this:
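Uninfected HepG2-A16-CD81EGFP cells, 3 × 10^3 per well, 1536-well, plated on prespotted compound at 10 μM final, parasite-free screening media added to match infected plates; puromycin 10 μM positive, DMSO 0.5% negative; run in parallel with 48 h PbLuc assay at 37 °C, 5% CO2; viability by CellTiter-Glo luminescence, normalized to controls.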
In the case of `CC1CCN(C(=O)c2cn(-c3cc(N4CCOCC4)ncn3)cn2)CC1`, the cytotoxicity at 10 µM was 1.75%. On to `CC1(C)OC(=O)N(CCOc2ccc(F)cc2)C1=O`, for which the cytotoxicity at 10 µM was -8.68%. The same measure for `OCC1CN(Cc2nc(C(F)(F)F)cs2)c2ccccc2O1` (stereo unspecified): 3.97%; for `Cc1n[nH]c(C)c1CC(=O)N1CC[C@@](C)(O)[C@@H](Cc2ccccc2)C1`: 5.94%; for `CN(C)S(=O)(=O)c1ccc(=O)n(CC2CCCCO2)c1` (stereo unspecified): -8.58%.

In the case of `CN1CCN(Cc2ccccc2Oc2ccc(C(N)=O)cn2)CC1`, the cytotoxicity at 10 µM is -23.6%. For the compound `Cc1ccc(CNC(c2ccccc2)c2nccn2C)cc1C` (stereo unspecified), the cytotoxicity at 10 µM turned out to be 0.323%. In the case of `CCc1nnc2n1CCN(C(=O)c1csc(-c3cnn(C)c3)n1)C2` it was 6.41%; in that of `c1cc2occc2c(N2CCCC(c3nncn3C3CC3)C2)n1` (stereo unspecified), 1.97%; in that of `CSC(C)C(=O)N1CCCN(Cc2nccn2C)CC1` (stereo unspecified), -11.6%. In the case of `O=C(C1CC2(CCNCC2)CN1)N1CCN(c2ccccc2)CC1` (stereo unspecified) it was -8.6%; in that of `O=C(CCn1c(C(F)F)cc2cccnc21)NC1CCCC1`, -40.5%; in that of `COc1ncccc1C(=O)N1CCCC(n2ccnc2C)C1` (stereo unspecified), -7.41%.

As for `CN(Cc1nnc2ccccn12)C(=O)NC1CCCCC1`, the cytotoxicity at 10 µM is -5.97%. `CCNC(=O)N1CCN(c2nc3ccccc3n2C)CC1`: the cytotoxicity at 10 µM amounted to 0.739%. In the case of `CCCn1ncc(C2CC(=O)NCc3nc4cc(C)ccn4c32)c1C` (stereo unspecified) it was -3.21%; in that of `COc1ccc(SCC2CNc3nc4ccccc4c(=O)n32)cc1` (stereo unspecified), 7.69%.

As to `CCOc1ccc(C(=O)N2C[C@@H]3CC[C@H]2CN(C(=O)C2CCC2)C3)cc1`, the cytotoxicity at 10 µM was -4.68%. The same measure for `Cc1csc2c(N3CCC(NCCCc4cnn(C)c4)CC3)ncnc12`: 0.301%; for `CCCN(Cc1nc2ccccc2[nH]1)Cc1ccccc1OC`: -39.6%. On to `Cc1cnn(CCNCC(O)c2ccc(F)c(F)c2)c1` (stereo unspecified), for which the cytotoxicity at 10 µM was -0.796%. On to `Cc1cc(C(C)NC(=O)c2ccc(O)nc2)c(C)o1` (stereo unspecified), for which the cytotoxicity at 10 µM was -1.85%. On to `Cn1nccc1NC(=O)Cn1ccc(-c2ccc3c(c2)OCO3)n1`, for which the cytotoxicity at 10 µM is -6.74%. The same measure for `Cc1cccc(CN2C[C@@H]3OCCN(S(=O)(=O)N(C)C)[C@@H]3C2)c1`: -12.4%; for `CCOCCCC(=O)N1CCN(c2cccc(OC)c2)C(C)C1` (stereo unspecified): 0.0272%; for `COCc1nc(CNC2CSCCSC2)no1`: 8.33%. The same measure for `CC(Cn1ccnc1)NC(=O)N1CCN(Cc2ccncc2)CC1` (stereo unspecified): -4.1%; for `CC(C)Cc1noc(CN2CCN(CCOc3ccc(Cl)cc3)CC2)n1`: 24%. The same measure for `CCC(=O)N1CC[C@H](O)[C@@H]1Cc1ccccc1`: 0.081%.

For the compound `CN(CCO)Cc1nnc(C2CCN(CC(C)(C)C)CC2)n1C`, the cytotoxicity at 10 µM stood at 1.89%.

In the case of `CCN(CC)c1ccc(NC(=O)NC(C)Cn2cccn2)cn1` (stereo unspecified), the cytotoxicity at 10 µM worked out at 1.35%. The same measure for `O=C(c1ccccc1)N1C[C@@H]2CCCO[C@@H]2[C@H](N2CCCC2)C1`: -2.02%. The same measure for `Cc1cc(CN[C@@H](Cc2ccccc2)C(N)=O)c(C)s1`: -0.527%. In the case of `CS(=O)(=O)N1CCOCC2(CCN(c3cnccn3)CC2)C1` it was -107%. Take `CCOc1ccc(Cl)c(C(=O)N2CCN(CC(C)(C)O)CC2)n1`: the cytotoxicity at 10 µM is -5.72%. Turning to `Cc1cc(C(=O)N[C@H]2CN(CCC(N)=O)C[C@@H]2C2CC2)sc1C`, the cytotoxicity at 10 µM was 8.28%. The same measure for `COc1cccc2c1N(Cc1noc(C3CC3)n1)CCC2`: -5.59%.

As for `CN(C)c1ccc(-c2cc(=O)n3c(n2)CCCCC3)cc1`, the cytotoxicity at 10 µM was -13.1%.

As to `O=C1N[C@@H]2CCN(C(=O)N3CCOCC3)[C@@H]2C(=O)N1Cc1ccccc1`, the cytotoxicity at 10 µM was -3.36%. In the case of `CC(C)NC(=O)N1CCC2(CCC(=O)N2CCN(C)C)CC1` it was -7.13%; in that of `O=C(c1ccoc1)N1CCc2c(COCC3CC3)cncc2C1`, -76.9%; in that of `CNc1nc(CNC(=O)Nc2cccc(-n3ccc(C)n3)c2)cs1`, -15.7%. In the case of `Cc1sc2c(C3CCCNC3)nc(Nc3cccc(F)c3)n2c1C` (stereo unspecified) it was 1.24%; in that of `COc1ccc(CNc2c(C)cnc3c2c(=O)n(C)c(=O)n3C)cc1`, 2.9%; in that of `C[C@H](O)CNc1cc(-c2ccccc2)ncn1`, -11.2%. The same measure for `O=C(CNC(=O)C1CCCC1)NCC(O)c1ccc2ccccc2c1` (stereo unspecified): 0.587%; for `COCCCNC(=O)c1cc(C(C)C)nc(N2CCCC2)n1`: 6.5%. On to `Cc1ccc(CN(Cc2ccccn2)C(=O)C2CCCCCN2C)s1` (stereo unspecified), for which the cytotoxicity at 10 µM was -20.2%. In the case of `Cc1ncsc1C(=O)NC1CCN(CC(N)=O)CC1` it was -3.54%; in that of `COC[C@@]12CCO[C@@H]1CCN(C(=O)COc1ccccc1OC)C2`, -8.89%; in that of `COC(=O)c1cnc(C(=O)N(c2ccc(OC)c(F)c2)C(C)C)cn1`, -1.23%. As for `FC(F)(F)c1cc(C2CCCN(c3cnccn3)C2)n2ccnc2n1` (stereo unspecified), the cytotoxicity at 10 µM amounted to 6.39%. In the case of `N[C@H]1CN(C(=O)Cc2ccc(Cl)c(Cl)c2)C[C@@H]1C1CC1` it was -14.4%. In the case of `CNc1cc2c(nn1)CCN(C(=O)c1ccc3c(c1)CCC3)C2` it was 3.15%; in that of `CCOc1cccc2c1OCC(C(=O)NS(=O)(=O)c1ccc(Cl)s1)=C2`, -3.21%. In the case of `CCCSCC(=O)N1CCCC2(CCC(=O)N(CCc3c[nH]cn3)C2)C1` (stereo unspecified) it was -0.0682%; in that of `CN(C)CC(=O)N1C[C@@H]2CC[C@H](Oc3ccccc3)[C@@H]2C1`, -26.4%; in that of `COCCC(=O)N(CCC#N)c1ccc2c(c1)OCCO2`, -1.23%. For the compound `CN(CCC#N)C(=O)CSc1cc(F)ccc1F`, the cytotoxicity at 10 µM is 13.2%. Take `NC(=O)c1ccc2c(c1)nc1n2CCN(Cc2ccccc2)C1`: the cytotoxicity at 10 µM is -8.8%.

`CCC(Nc1nnnn1-c1ccccc1)C(=O)NCc1ccsc1` (stereo unspecified): the cytotoxicity at 10 µM is -3.56%. For the compound `O=C(CCc1ccco1)NS(=O)(=O)N1CCOc2ccccc21`, the cytotoxicity at 10 µM turned out to be 6.07%.

Consider `Cc1nc(C)c(CC(=O)N2C[C@H]3CC[C@@H](C2)N(CC2CC2)C3)s1`, for which the cytotoxicity at 10 µM was -1.59%.

Consider `CC(C)C1CN(C(=O)c2ccsc2)CCS1` (stereo unspecified), for which the cytotoxicity at 10 µM was 2.46%.

Take `CCOCCCn1c(NC(=O)c2cc(C)on2)nc2ccccc21`: the cytotoxicity at 10 µM was -31.3%.

Turning to `COCCNC(=O)c1ccnn1-c1ccc2ccccn12`, the cytotoxicity at 10 µM came out at 8.28%.

Regarding `CN(C)CC(=O)N1CCO[C@@H]2CC(COCc3ccncc3)C[C@H]21` (stereo partly specified), the cytotoxicity at 10 µM is -108%. In the case of `CC(C)c1cc(NCC(O)c2ccncc2)n2nccc2n1` (stereo unspecified) it was -1.8%. The same measure for `CC(=O)N1CC[C@H]2OCC[C@@H](C(=O)Nc3cccnc3C)[C@@H]2C1`: 11.3%. The same measure for `COCc1cc(C[C@@H]2CC[C@H](O)[C@@H](CN(C)C)O2)no1`: 12%.

Take `Cc1cc(C2CCCN2Cc2cc(-c3ccco3)on2)on1` (stereo unspecified): the cytotoxicity at 10 µM was 1.6%.
